Compound activity deposited in PubChem by several laboratories.
Beta2AR agonist: agonists of human beta-2 adrenergic receptor inducing internalization; P07550; Am2.2-beta2AR cells, FAP receptor internalization, flow cytometry; response, % (no concentration beside the values); hit rate 0.43% among 340,000; AID 504454;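 active means response above a set limit, near 3 SD of response in nonfluorescent compounds, cut at about 42% in these data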
Target sequence (P07550 whole entry, looked up): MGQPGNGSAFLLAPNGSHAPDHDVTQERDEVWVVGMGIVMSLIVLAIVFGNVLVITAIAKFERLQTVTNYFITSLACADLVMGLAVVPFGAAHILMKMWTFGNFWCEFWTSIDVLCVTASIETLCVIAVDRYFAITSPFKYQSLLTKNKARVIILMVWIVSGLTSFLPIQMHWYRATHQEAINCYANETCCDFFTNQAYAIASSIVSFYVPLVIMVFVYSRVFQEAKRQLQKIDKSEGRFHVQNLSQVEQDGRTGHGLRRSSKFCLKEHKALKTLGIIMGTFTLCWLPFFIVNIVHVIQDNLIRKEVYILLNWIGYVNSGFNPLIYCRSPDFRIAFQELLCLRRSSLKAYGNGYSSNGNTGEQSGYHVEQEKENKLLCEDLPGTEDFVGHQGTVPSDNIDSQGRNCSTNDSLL
NOD2-RIPK2 inh: blocks binding of human NOD2 to RIPK2 | O43353 | CHO BLA complementation NOD2-RIPK2, CCF4 ratio | inhibition, % at 4.98 µM | hit rate 0.38% among 360,000; in the data active means inhibition above about 21%;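 further: 0% = vehicle only and 100% = reference blocker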
Dynein cargo inh: dynein cargo transport inhibition; hit rate 0.47% among 220,000; 3617.4 mouse cells, GR-EGFP nuclear translocation imaging; test concentration mostly 20 µM; stimulated with dexamethasone, 1 µM; hits give low values; AID 1381; z-score, hits read low;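 active means plate z-score of nuclear minus cytoplasmic receptor signal below a set negative limit, without overly bright fluorescence or cell loss, cut at about -3.5 in these data, passing the limit was not always enough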;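 further: z-score of nuclear minus cytoplasmic ring GR-EGFP intensity difference per well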
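Schedule: 48 h induction, then 1 h compound, then 30 min agonist, 37 °C. Buffer or medium: tetracycline-free induction medium containing charcoal-stripped FBS. Reagent: 1.0 µM final dexamethasone stimulus. Evaluation: nuclear versus cytoplasmic GR-EGFP signal, averaged per well. Signal: high-content fluorescence imaging after fixation.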
TLR4 MyD88 comp: TLR4-MyD88 interaction inhibition in cells; O00206+Q99836; HeLa CL3-4 TLR4/MyD88 BLA complementation, FRET ratio; inhibition, % at 8.4 µM; hit rate 0.18% among 200,000; AID 861; in the data active means inhibition above about 25%;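 further: 0% = vehicle and 100% = reference inhibitor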
ABHD5-PLIN5 inh: ABHD5-PLIN5 protein interaction inhibition | Split G. princeps luciferase complementation, luminescence, 4 h | inhibition, % at 4 µM | hit rate 0.78% among 360,000 | AID 602281;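 active means inhibition above the mean inhibition across every tested compound plus 3 SD, cut at about 22% in these data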;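 further: 0% = DMSO only wells and the 100% control is not disclosed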
TLR9-MyD88 inh: TLR9-MyD88 interaction inhibition; hit rate 0.21% among 340,000; Q9NR96+Q99836; CHO BLA complementation TLR9-MyD88, CCF4 FRET ratio; inhibition, % at 4.98 µM;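 active means inhibition above the mean over all tested compounds plus 3 SD, cut at about 21% in these data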;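 further: 0% = DMSO only wells and 100% = clavulanate BLA inhibitor control wells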
Dynein confirm: dynein cargo transport inhibition, confirmation | 3617.4 GR-EGFP nuclear translocation imaging, dexamethasone-induced | shares compounds with Dynein cargo inh | calls only at 20 µM | AID 463116 | hit rate 69% among 1,000;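 active means inhibition of receptor movement into the nucleus at or above a set limit in both runs, with normal cell brightness and cell count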;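 further: dexamethasone at 1 µM final in well for 30 min; nuclear minus cytoplasmic GR-EGFP mean intensity difference in channel 2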
Numbers without * were called inactive; i = inactive; u = inconclusive; x = no result shown; + = active, no number. Compounds with a hit are over-represented: about 1.6% of the library has one in this group of screens.

SMILES | Beta2AR agonist | NOD2-RIPK2 inh | Dynein cargo inh | TLR4 MyD88 comp | ABHD5-PLIN5 inh | TLR9-MyD88 inh | Dynein confirm
O=C(O)CCN1C(=O)/C(=C\c2ccc(-c3nc4ccccc4s3)o2)SC1=S | 55* | -3 | -4 | 5 | -6 | 10 | i
Cc1ccsc1/C=C/C1=Cc2c(sc(NC(=O)CSc3n[nH]c(N)n3)c2C#N)C(C)(C)C1 | 9 | 10 | -3.6* | -1 | -8 | 4 | i
NS(=O)(=O)c1ccc(N2C(=O)C3CC=CCC3C2=O)cc1 (configuration not stated) | 3 | -4 | 0.39 | -5 | 3 | -5 | x
CCCOc1ccc(C(=O)CCN2CCN(C(=O)OCC)CC2)cc1 | -1 | -6 | -4.1* | 4 | 7 | 0 | i
CC(=O)N1/C(=C/c2ccc(N(C)C)cc2)C(=O)c2ccccc21 | 45* | 9 | -5.8* | 2 | 19 | 7 | +
Nc1nc2c(ncn2[C@@H]2O[C@H](CNCC3=Cc4cc(O)ccc4OC3)[C@@H](O)[C@H]2O)c(=O)[nH]1 | x | -4 | x | x | -4 | x | x
CCCOc1ccc(F)cc1-c1cc(C(=O)NCc2cccc(C(F)(F)F)c2)[nH]n1 | x | -13 | x | x | -10 | x | x
COc1ccccc1N1C(=O)CC(Sc2n[nH]c(-c3cccc(C)c3)n2)C1=O (configuration not stated) | 12 | -3 | -3.6* | 6 | 4 | 0 | +
Cc1ccc2cc(CN(CC3CCCO3)C(=S)NCc3ccco3)c(=O)[nH]c2c1 (configuration not stated) | -10 | 0 | -3.6* | 7 | 7 | 7 | i
O=[N+]([O-])c1ccc(NN=Cc2cccc([N+](=O)[O-])c2)cc1 | 4 | -6 | x | x | -3 | 1 | x
CCOC(=O)/C=C/C(=O)Nc1ccccc1-c1ccccc1NC(=O)/C=C/C(=O)OCC | 25 | -4 | -4.1* | -4 | 9 | -7 | +
O=c1c(Cl)nc2cc(Cl)ccc2n1CCNc1ncc(C(F)(F)F)cc1Cl | -15 | -25 | -4.5* | 10 | 7 | -7 | i
N#C/C(=C\c1cccc([N+](=O)[O-])c1)C(=O)NCc1ccc(Cl)cc1 | 42 | -2 | -6.8* | 1 | 7 | -6 | +
COc1cc(OC)c2c(-c3cccc(-c4ccc(F)c(Cl)c4)c3)cc(=O)oc2c1 | -3 | -35 | x | x | 5 | -3 | x
CCN(CC)C(=O)C1=C(C)N(Cc2ccc(F)cc2)C(=O)C(CC(=O)NCc2ccco2)C1 (configuration not stated) | x | -4 | x | x | 0 | -11 | x
C#CC(=O)N(c1cccc(OC)c1)C(C(=O)NC1CCCC1)c1cccs1 (configuration not stated) | -254 | 10 | -5.3* | 18 | 23* | 6 | +
CC(C)NC(=O)Cn1nnc(-c2ccccc2)c1COc1ccc2ccccc2c1 | x | 9 | x | x | -2 | x | x
Cc1ccc(NC(=O)CSc2nnc(-c3cnccn3)n2Cc2ccco2)cc1 | 4 | -9 | 0.03 | 5 | 8 | 3 | x
O=Cc1cn(-c2ccccc2)nc1-c1ccc(F)cc1 | -8 | 5 | x | x | 1 | 4 | x
Cc1ccc(-c2nnc(COc3cccc(-n4cnnn4)c3)o2)cc1 | -12 | -1 | -0.26 | -8 | 4 | -30 | x
CCCCCCCCN1C(=O)[C@H](CC(=O)NCCc2ccccc2OC)C[C@@]2(C(=O)OC)CCCCC=C12 | x | 2 | x | x | 8 | x | x
O=C1c2ccccc2C(=O)N1Nc1ccccc1 | 1 | 0 | 0.45 | 6 | 0 | 3 | x
CN1CC=C2C(C#N)=C(N)C(C#N)(C#N)C(Cc3ccccc3)C2C1 (configuration not stated) | -1 | 3 | -4.6 | -14 | -4 | 1 | i
CCN1CCN(C(=O)c2cc(=O)c3cc(C)ccc3o2)CC1 | -4 | -8 | x | x | -8 | 6 | x
COc1ccccc1CC(=O)Nc1ccc(-c2noc(COc3ccc(Br)cc3)n2)cc1 | -8 | -2 | -0.28 | -1 | -7 | -7 | x
SMILES | Beta2AR agonist | NOD2-RIPK2 inh | Dynein cargo inh | TLR4 MyD88 comp | ABHD5-PLIN5 inh | TLR9-MyD88 inh | Dynein confirm
COc1cc(C(O)c2nc(-c3cc4ccccc4o3)cs2)ccc1F (configuration not stated) | x | -17 | x | x | -2 | x | x
CC1CCN(CC(CS(=O)(=O)c2ccc([N+](=O)[O-])cc2)N2CCC(C)CC2)CC1 (configuration not stated) | 5 | -16 | -4.7* | x | 0 | -9 | +
CC(C)CNc1ncnc2c1ncn2[C@H]1CN(CCN2CCOCC2)C[C@@H](CO)O1 | x | -9 | x | x | -6 | x | x
O=P(O)(Cc1ccccc1)c1ccccc1 | x | -6 | x | x | -9 | 1 | x
COc1cc(OC)c2c(O)c3c(c(-c4c5c(c(O)c6c(OC)cc(OC)cc46)CO[C@@H](C)[C@H]5O)c2c1)[C@H](O)[C@H](C)OC3 | 11 | -16 | -4.5* | 2 | 0 | -8 | +
CN(N=O)c1ccc(CC2CCc3ccccc32)cc1 (configuration not stated) | 3 | -5 | x | x | -3 | 7 | x
COc1ccc(CC2(c3ccccc3)NC(=O)NC2=O)cc1 (configuration not stated) | 7 | -4 | x | x | 8 | -5 | x
Cc1cc(C)c(S(=O)(=O)ON2C(=O)c3ccccc3C2=O)cc1C | 8 | 4 | -6.1* | -12 | 7 | -5 | +
Cc1nc(SC2CC(=O)N(c3ccccc3)C2=O)n[nH]1 (configuration not stated) | 6 | -12 | -3.7* | -7 | 2 | -1 | i
O=C(COc1cc2oc(=O)c3c(c2cc1Cl)CCCC3)NCC1CCC(C(=O)O)CC1 (configuration not stated) | -9 | -2 | x | x | 3 | -6 | x
O=C1CC(Sc2nnc(-c3ccccc3O)o2)C(=O)N1c1ccccc1 (configuration not stated) | -4 | 10 | -6.5* | -5 | 16 | -9 | i
Clc1ccc(-c2nnc(Sc3nc4ccccc4o3)c3ccccc23)cc1 | 13 | 7 | -4.1* | 3 | 9 | 9 | +
CC1CCCC(C)N1C(=O)CN1C(=O)c2ccccc2S1(=O)=O (configuration not stated) | 0 | -8 | x | x | -5 | -12 | x
COc1ccc(C(c2c(C)[nH]n(C(N)=S)c2=O)C(C#N)C#N)cc1 (configuration not stated) | 8 | -5 | -4.1* | -4 | 7 | 7 | +
CCOCCCNC1=C(Cl)C(=O)c2ccccc2C1=O | -3 | -2 | -5.3* | x | -10 | -13 | +
O=C(/C=C/c1ccccn1)c1ccc(Br)cc1O | -3 | -6 | -3.7* | -3 | -1 | -14 | u
N#C/C(=C\c1cccc([N+](=O)[O-])c1)C(=O)NCc1cccnc1 | 2 | -3 | 0.27 | -14 | -3 | -2 | x
Cc1c(-c2ccc(O)cc2)nc2nc(-c3ccccc3)c(-c3ccccc3)nn12 | x | x | -5.3 | x | x | x | +
